# Test system: BMDM
# Assay: Anti-osteoporosis activity in C57BL/6 mouse bone marrow macrophages assessed as inhibition of M-CSF/RANKL-induced osteoclast differentiation supplemented with fresh medium containing compounds every 2 days for 5 measured post-last dose by TRAP staining based assay
# Type: functional, cell-based
# Conditions: C57BL/6, BMDM, 5 days
# In short: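 Mouse (C57BL/6, 6-week) BMMs were plated at 6×10³ cells/well with M-CSF 30 ng/mL overnight, then given complete α-MEM with M-CSF and GST-rRANKL 100 ng/mL plus compound at varied concentrations, refreshed every 2 days. At day 5 cells were fixed in 4% paraformaldehyde and TRAcP-stained; TRAcP+ cells with >3 nuclei were counted.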
row,SMILES,IC50 [µM]
1,CCOC(=O)c1ccccc1SCC(=O)Nc1nccs1,3.98
2,O=C(Nc1nc2ccccc2s1)c1cc2ccccc2c(=O)o1,5.13
3,O=C(NCc1ccco1)c1cc2ccccc2c(=O)o1,4.24
4,COc1cccc(OC)c1C(=O)Nc1nc(C)c(C(C)=O)s1,2.14
5,Cc1ccc(-c2csc(NCc3ccc(C)o3)n2)cc1,1.19
6,Cc1cc(NC(=O)Cn2cc(-c3ccncc3)nn2)no1,0.43
7,COc1cccc(-c2cn(-c3ccc(C(F)(F)F)cc3)nc2C(=O)NCCCN(C)C)c1,> 30
8,COc1cccc(-c2cn(-c3ccc(C(F)(F)F)cc3)nc2C(=O)NC2CCCCC2)c1,> 30
9,O=C(Cn1cc(-c2cccs2)nn1)Nc1nc2ccccc2s1,21.4
10,Cc1nc(NC(=O)/C=C/c2ccc3c(c2)OCO3)sc1C,8.11
11,O=C(Cn1cc(-c2ccc([N+](=O)[O-])cc2)nn1)Nc1nc2ccccc2s1,3.28
12,CCOC(=O)c1sc(NC(=O)Cn2cc(-c3ccccc3Cl)nn2)nc1C,0.13
13,O=C(Cn1cc(-c2ccccc2Cl)nn1)Nc1nccs1,0.06
14,CCCn1c(=O)c(C(=O)Nc2nccs2)c(O)c2ccccc21,3.98
15,CCCN1C(=O)c2ccc(C(=O)Nc3nccs3)cc2C1=O,10
16,COc1cccc(-c2cn(-c3ccc(C(F)(F)F)cc3)nc2C(=O)N2CCN(c3ncccn3)CC2)c1,> 30
17,Nc1cccc(-c2cn(CC(=O)Nc3nccs3)nn2)c1,1.27
18,Cc1cc(NC(=O)Cn2cc(-c3ccccc3Cl)nn2)no1,> 30

row,SMILES,IC50 [µM]
1,Cc1cc(NC(=O)Cn2cc(-c3cccs3)nn2)no1,> 30
2,CCOc1cc(C(=O)Nc2nccs2)cc(OCC)c1OCC,6.75
3,Cc1ccc(-c2csc(NC(=O)c3ccc(C)o3)n2)cc1,4.03
4,N#Cc1ccc(C(=O)Nc2nccs2)cc1,> 30
5,CCOC(=O)c1sc(NC(=O)Cn2cc(-c3cccs3)nn2)nc1C,0.02
6,O=C(Cn1cc(-c2cccs2)nn1)Nc1nccs1,> 30
7,O=C(c1cc2ccccc2s1)N1CCOCC1,3.15
8,O=C(Cn1cc(-c2ccncc2)nn1)Nc1nc2ccccc2s1,0.05
9,COc1cccc(-c2cn(-c3ccc(C(F)(F)F)cc3)nc2C(=O)N2CCc3ccccc3C2)c1,> 30
10,Cc1cc(NC(=O)Cn2cc(-c3cccc(Cl)c3)nn2)no1,> 30
11,CC(C)Oc1ccccc1C(=O)Nc1nccs1,12.6
12,O=C(Cn1cc(-c2cccc(Cl)c2)nn1)Nc1nccs1,> 30
13,Cc1cnc(NC(=O)c2ccc3c(c2)OCO3)s1,> 30
14,N#Cc1ccc(-c2cn(CC(=O)Nc3nc4ccccc4s3)nn2)cc1,> 30
15,Nc1cccc(-c2cn(CC(=O)Nc3nc4ccccc4s3)nn2)c1,1.11
16,O=C(Cn1cc(-c2ccccc2Cl)nn1)Nc1nc2ccccc2s1,> 30
17,O=C(C1=C(O)C(=O)N(CCCn2ccnc2)[C@@H]1c1cccc(O)c1)c1ccc2c(c1)OCCO2,2.7

# Next, values leading:
row,IC50 [µM],SMILES
1,0.25,Cc1csc(NC(=O)Cn2cc(-c3cccc(N)c3)nn2)n1
2,> 30,C#Cc1ccc(-c2cn(CC(=O)Nc3cc(C)on3)nn2)cc1
3,0.27,N#Cc1ccc(-c2cn(CC(=O)Nc3nccs3)nn2)cc1
4,1.84,CCOC(=O)c1sc(NC(=O)Cn2cc(-c3ccc([N+](=O)[O-])cc3)nn2)nc1C
5,0.1,Cc1csc(NC(=O)Cn2cc(-c3ccncc3)nn2)n1
6,0.04,Cc1csc(NC(=O)Cn2cc(-c3cccs3)nn2)n1
7,1.24,Cc1csc(NC(=O)Cn2cc(-c3ccccc3Cl)nn2)n1
8,0.66,CCOC(=O)c1sc(NC(=O)Cn2cc(-c3ccc(F)cc3)nn2)nc1C
9,1.33,COc1ccc(-c2cn(CC(=O)Nc3nc4ccccc4s3)nn2)cc1
10,> 30,Cc1cc(NC(=O)Cn2cc(-c3ccc(F)cc3)nn2)no1
11,0.31,CCOC(=O)c1sc(NC(=O)Cn2cc(-c3ccc(C#N)cc3)nn2)nc1C
12,0.12,CCOC(=O)c1sc(NC(=O)Cn2cc(-c3ccncc3)nn2)nc1C
13,> 30,Cc1csc(NC(=O)Cn2cc(-c3ccc(C(=O)O)cc3)nn2)n1
14,> 30,COC(=O)c1ccc(-c2cn(CC(=O)Nc3cc(C)on3)nn2)cc1
15,0.25,Cc1csc(NC(=O)Cn2cc(-c3ccc(F)cc3)nn2)n1
16,9.32,Cc1cc(NC(=O)Cn2cc(-c3ccc(C#N)cc3)nn2)no1
17,3.89,COc1ccc(-c2cn(CC(=O)Nc3nc(C)cs3)nn2)cc1

row,IC50 [µM],SMILES
1,> 30,O=C(Cn1cc(-c2ccc(F)cc2)nn1)Nc1nc2ccccc2s1
2,0.19,O=C(Cn1cc(-c2ccc(F)cc2)nn1)Nc1nccs1
3,> 30,COc1ccc(-c2cn(CC(=O)Nc3cc(C)on3)nn2)cc1
4,2.33,CCOC(=O)c1sc(NC(=O)Cn2cc(-c3ccc(OC)cc3)nn2)nc1C
5,> 30,COC(=O)c1ccc(-c2cn(CC(=O)Nc3nc4ccccc4s3)nn2)cc1
6,0.18,CCOC(=O)c1sc(NC(=O)Cn2cc(-c3ccc(Cl)cc3)nn2)nc1C
7,1.1,O=C(Cn1cc(-c2ccc(Cl)cc2)nn1)Nc1nccs1
8,0.52,Cc1csc(NC(=O)Cn2cc(-c3ccc(Cl)cc3)nn2)n1
9,1.04,O=C(Cn1cc(-c2ccc([N+](=O)[O-])cc2)nn1)Nc1nccs1
10,0.13,O=C(Cn1cc(-c2ccc(Cl)cc2)nn1)Nc1nc2ccccc2s1
11,0.19,Cc1csc(NC(=O)Cn2cc(-c3ccc([N+](=O)[O-])cc3)nn2)n1
12,1.91,Cc1cc(NC(=O)Cn2cc(-c3ccc(Cl)cc3)nn2)no1
13,0.51,COc1ccc(-c2cn(CC(=O)Nc3nccs3)nn2)cc1
14,1.22,Cc1cc(NC(=O)Cn2cc(-c3ccc([N+](=O)[O-])cc3)nn2)no1
15,> 30,C#Cc1ccc(-c2cn(CC(=O)Nc3nccs3)nn2)cc1
16,> 30,COC(=O)c1ccc(-c2cn(CC(=O)Nc3nc(C)cs3)nn2)cc1
